Measurements pooled from the literature.
Each line is one published result; the experiments were not run side by side.
Target: Fibroblast growth factor receptor 1 (FGFR1, Homo sapiens, UniProt P11362)

Compound | observed | method | concentration | remaining binding
C[C@@H](c1ccc(-n2cnc3c(N)ncnc32)cc1)N1CCc2nn(C)c(Cc3ccccc3)c2C1=O | binding | competition with immobilised ligand | 0.1 µM | 94%
COc1cccc(CNC(=O)c2nc3scc(COCc4ccc(C(=O)O)cc4)c3c(=O)[nH]2)c1 | cell-free assay | competition with immobilised ligand | 1 µM | 86.5%
CC1CCCN1c1nccc(-c2cnn3ncccc23)n1 (stereo not shown) | binding | – | 1 µM | 100%
O=C(O)c1cc(-c2ccc(C3CCNCC3)cc2)c2ccc(-c3ccc(C(F)(F)F)cc3)cc2c1 | cell-free assay | competition with immobilised ligand | 1 µM | 100%
CNC(=O)[C@@H]1CC[C@@H](n2c(-c3ccc4cnccc4c3)nc3ccc(C(=O)NCc4cccc(C(N)=O)c4)cc32)C1 | binding | competition with immobilised ligand | 1 µM | 90%
O=C(c1ccc(Nc2nccc(-c3cc4ccccc4s3)n2)cc1)N1CCC(N2CCCC2)CC1 | binding | competition with immobilised ligand | 1 µM | 88%
CN(C)c1ncnc(-c2ccc3nc(Nc4cc(CN5CCN(C(=O)CC(F)(F)F)CC5)ccn4)[nH]c3c2)c1Cl | cell-free assay | competition with immobilised ligand | 1 µM | 100%
O=C(c1ccc(Nc2ncc(Cl)c(-c3ccc(Cl)s3)n2)cc1)N1CCC(N2CCCC2)CC1 | binding | competition with immobilised ligand | 1 µM | 12%
CN(C)c1nccc(-c2cnn3ncccc23)n1 | binding | – | 1 µM | 100%
COc1cnc(Nc2cccc(S(N)(=O)=O)c2)nc1N1CCN(c2ccccc2)C(=O)C1 | binding | competition with immobilised ligand | 1 µM | 83%
C[C@H]1CCN(c2nccc(-c3cnn4ncccc34)n2)C1 | binding | – | 1 µM | 100%
c1cncc(-c2cccc(Nc3nccc(NC4CCCCC4)n3)c2)c1 | binding | competition with immobilised ligand | 10 µM | 14%
F[C@@H]1CCN(c2nccc(-c3cnn4ncccc34)n2)C1 | binding | – | 1 µM | 87%
O=C(NCC1CCOCC1)c1n[nH]cc1NC(=O)c1c(F)cccc1F | binding | competition with immobilised ligand | 1 µM | 100%
CO[C@H]1CC[C@H](CNc2ccc(S(=O)(=O)NC(=O)c3ccc(N4CCN(CC5=C(c6ccc(Cl)cc6)CC(C)(C)CC5)CC4)cc3Oc3cnc4[nH]ccc4c3)cc2[N+](=O)[O-])CC1 | cell-free assay | competition with immobilised ligand | 1 µM | 68%
COc1ncc2cc3ccccc3nc2c1C#N | cell-free assay | competition with immobilised ligand | 5 µM | 73%
O=C1CCc2cc(Nc3cc(OC4CCOCC4)c([N+](=O)[O-])cc3Cl)ccc2N1 | cell-free assay | competition with immobilised ligand | 1 µM | 93%
N[C@@H]1CCN(c2nccc(-c3cnn4ncccc34)n2)C1 | binding | – | 1 µM | 96%
C[C@@H]1CN(c2cc(-c3nn(C)c4ccc(OC5(C)CC5)cc34)ncn2)C[C@H](C)O1 | cell-free assay | competition with immobilised ligand | 1 µM | 100%
CN(C)c1nccc(-c2cnc3ncccn23)n1 | binding | – | 1 µM | 82%
O=C(c1ccc(Nc2ncc(Cl)c(-c3cc4ccccc4s3)n2)cc1)N1CCC(N2CCCC2)CC1 | binding | competition with immobilised ligand | 1 µM | 36%
Cc1nc(C2CCN(C(=O)c3ccc(OC(F)(F)F)cc3N)CC2)c2ncc(N3CCN(C)CC3)cc2n1 | cell-free assay | competition with immobilised ligand | 1 µM | 100%
